Columns and labels:
[1] = target: T1, Aldo-keto reductase family 1 member C3 (Homo sapiens, UniProt P42330); test: Inhibition of human recombinant AKR1C3 assessed as 1-acenaphthenol oxidation by spectrophotometry
T1 sequence (P42330 whole entry): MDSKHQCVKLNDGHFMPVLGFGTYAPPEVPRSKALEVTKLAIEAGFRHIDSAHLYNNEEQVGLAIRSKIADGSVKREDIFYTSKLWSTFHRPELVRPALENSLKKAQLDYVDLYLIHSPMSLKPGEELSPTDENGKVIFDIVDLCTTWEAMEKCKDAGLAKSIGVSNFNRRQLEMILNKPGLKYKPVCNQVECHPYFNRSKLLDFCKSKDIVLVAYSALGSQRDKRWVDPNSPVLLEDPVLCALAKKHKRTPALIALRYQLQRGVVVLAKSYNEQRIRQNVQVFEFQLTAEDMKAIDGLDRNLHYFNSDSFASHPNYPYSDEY
Outline: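 NADH formation was monitored at 340 nm using initial velocities. IC50 was read graphically from log10[inhibitor] versus % inhibition. Ki was derived by Cheng-Prusoff for competitive inhibition.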

[2] = target: T2, Aldo-keto reductase family 1 member C1 (Homo sapiens) (UniProt Q04828); test: Inhibition of human recombinant AKR1C1 assessed as 1-acenaphthenol oxidation at 400 uM by spectrophotometry
T2 sequence (whole entry): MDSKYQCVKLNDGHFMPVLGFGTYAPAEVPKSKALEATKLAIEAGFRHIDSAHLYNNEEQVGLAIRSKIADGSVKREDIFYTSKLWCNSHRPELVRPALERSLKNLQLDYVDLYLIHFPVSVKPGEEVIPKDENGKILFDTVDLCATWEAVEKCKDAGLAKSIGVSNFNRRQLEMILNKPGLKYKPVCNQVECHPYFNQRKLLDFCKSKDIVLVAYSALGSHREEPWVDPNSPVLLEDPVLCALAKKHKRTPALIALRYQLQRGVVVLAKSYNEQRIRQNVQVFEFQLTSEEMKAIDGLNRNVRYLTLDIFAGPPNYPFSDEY
Outline: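 Recombinant AKR1C1 (0.3 μM) oxidizing 30 μM 1-acenaphthenol with 2.3 mM NAD+ in 100 mM phosphate pH 9.0, 0.005% triton X-114, 5% DMSO. NADH increase was followed at 340 nm.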

[3] = target: T1, Aldo-keto reductase family 1 member C3; test: Inhibition of human recombinant AKR1C3 assessed as S-tetralol oxidation by micro plate fluorescence reader based assay
Outline: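 Fluorometric plate-reader read-out of NADPH formation as initial velocity. Each inhibitor concentration run in quadruplicate. IC50 from fit to y = range/(1+I/IC50)^s + background.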

[4] = target: T2, Aldo-keto reductase family 1 member C1 (Homo sapiens); test: Inhibition of human recombinant AKR1C1 assessed as S-tetralol oxidation at 300 uM by micro plate fluorescence reader based assay
Outline: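 Buffer was 100 mM K3PO4 pH 7.0 with 200 μM NADP+ and 4% DMSO final. Inhibitor was tested at 300 μM, in quadruplicate. Rates are initial velocities.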

[5] = target: T1, Aldo-keto reductase family 1 member C3; test: Competitive inhibition of human recombinant AKR1C3 assessed as S-tetralol oxidation by Cheng-Prusoff equation analysis
Outline: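 NADPH formation followed fluorometrically; initial velocities measured in quadruplicate per inhibitor concentration. IC50 fitted as y = range/(1+I/IC50)^s + background, then converted to Ki with the Cheng-Prusoff equation for competitive inhibition.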

[6] = target: T3, Aldo-keto reductase family 1 member C4 (Homo sapiens) (UniProt P17516); test: Inhibition of human recombinant AKR1C4 assessed as S-tetralol oxidation at 300 uM by micro plate fluorescence reader based assay
T3 sequence (whole entry): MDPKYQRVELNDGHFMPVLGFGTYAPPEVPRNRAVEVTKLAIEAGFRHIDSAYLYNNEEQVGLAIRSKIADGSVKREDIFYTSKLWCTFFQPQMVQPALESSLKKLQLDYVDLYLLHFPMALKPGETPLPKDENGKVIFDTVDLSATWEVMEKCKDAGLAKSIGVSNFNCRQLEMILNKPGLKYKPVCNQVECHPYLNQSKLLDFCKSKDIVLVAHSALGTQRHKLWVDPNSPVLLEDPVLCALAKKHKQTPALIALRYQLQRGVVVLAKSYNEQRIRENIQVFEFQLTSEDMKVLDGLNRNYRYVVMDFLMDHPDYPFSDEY
Outline: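 NADPH production was measured fluorometrically. Inhibitor was tested at 300 μM, quadruplicate wells. Inhibition was taken from initial velocities.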

[7] = target: T4, Aldo-keto reductase family 1 member C1 (Homo sapiens, UniProt Q04828); test: Inhibition of human recombinant AKR1C1 assessed as 1-acenaphthenol oxidation by spectrophotometry
T4 sequence (Q04828 whole entry): T2 sequence (whole entry)

[8] = target: T5, Aldo-keto reductase family 1 member C3 (Homo sapiens) (UniProt P42330); test: Inhibition of human recombinant AKR1C3 assessed as 1-acenaphthenol oxidation at 400 uM by spectrophotometry
T5 sequence (whole entry): T1 sequence (P42330 whole entry)

Ki [1] [µM]	inhibition [2] [%]	inhibition [8] [%]	SMILES	further results
54	–	–	O=C(O)c1cc(-c2cccc(O)c2)nc2ccccc12	–
76	–	–	O=C1COc2ccc(C(=O)c3ccccc3)cc2CN1	–
142	< 10	–	O=C(O)c1cccc(Nc2nc3ccccc3[nH]2)c1	–
2	< 10	–	O=C(CC1SC(=O)NC1=O)Nc1ccccc1O (stereo not drawn)	IC50 [3]: 0.213 µM; inhibition [4]: 37%; Ki [5]: 0.107 µM; inhibition [6]: 35%
117	–	–	Cc1ccn(Cc2cc(C(=O)O)c3ccccc3n2)n1	–
118	< 10	–	O=C(NCc1cc(=O)[nH]cn1)c1cc2ccccn2n1	–
–	30.1	48.8	O=C(O)c1cc(NC(=O)c2ccccc2F)ccc1O	–
44	–	–	O=C(O)CCNc1cc2ccccc2cc1C(=O)O	–
–	< 10	51.2	O=C(O)c1ccc(CNCc2ccccn2)cc1	–
148	–	–	O=C(O)CCNS(=O)(=O)c1ccc2ccccc2c1	–
–	< 10	10.8	Cc1cccc(C(=O)Nc2ccccc2C(N)=O)c1	–
72	44.8	–	O=C(O)c1cccc(NCC(=O)c2ccccc2)c1	–
–	47.4	33.1	Cc1ccc(NC(=O)c2cccnc2)c(C(=O)O)c1	–
–	22.5	17.8	NC(=O)c1ccccc1NC(=O)c1ccncc1	–
–	–	18.4	O=C(O)CNC=C1C(=O)CC(c2ccccc2)CC1=O (stereo not drawn)	–

The remaining lines, values behind:

SMILES	Ki [1] [µM]	inhibition [2] [%]	inhibition [8] [%]	further results
Cc1ccc(S(=O)(=O)Nc2cccc(C(=O)O)c2)cc1	111	43.1	–	–
CC(=O)Nc1ccc(C(C#N)c2ccccc2)cc1 (stereo not drawn)	87	–	–	–
Cc1cc(C(=O)Nc2ccc(O)c(C(=O)O)c2)oc1C	82	< 10	–	–
Cc1cc(Nc2cc(C(=O)O)ccc2C)nc(C)n1	144	39.5	–	–
O=C(CSc1ncnc2[nH]cnc12)Nc1ccccn1	–	–	44.3	Ki [7]: 69 µM
O=C1CCC2(c3ccccc3)Nc3ccccc3N12 (stereo not drawn)	32	43.5	–	IC50 [3]: 5.46 µM; Ki [5]: 2.73 µM
O=CN1CCN(C(=O)c2ccc3ccccc3c2)CC1	–	–	46.7	Ki [7]: 64 µM
CN(c1ccc(C(=O)O)cc1)S(=O)(=O)c1ccccc1	148	–	–	–
Cc1oc(C(N)=O)cc1COc1ccccc1C(N)=O	–	–	53.4	Ki [7]: 122 µM
NC(=O)c1ccccc1/N=C/c1cccc(O)c1	36	< 10	–	–
